Test results as given in paper PMC10401072 (Cancer discovery, 2023).

Key:
[1] = tested on: GOPC-ROS1 fusion-positive pancreatic adenocarcinoma; test: Phase 1 trial tumor response; type: in vivo, human
[2] = tested on: pERK in MIA PaCa-2 tumors; test: Animal PK/PD study: pERK in tumors; type: in vivo, mouse; details: single oral dose 30 mg/kg
Method in brief: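 Female Foxn1nu mice bearing subcutaneous right-flank xenografts (5 × 10^6 cells) grown to about 500 mm3 and randomized by size into groups of three. Each received one 30 mg/kg oral gavage dose in 20% hydroxypropyl-β-cyclodextrin/50 mmol/L citric acid, pH 4. Tumors were taken at 1, 8, 24 and 48 h and lysed in NP-40 buffer. pERK was immunoblotted in 250 μg lysate, normalized to GAPDH and vehicle controls, as POC.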

[3] = Patient pharmacokinetic assessment; type: in vivo, human
Method in brief: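 Compound was given as powder in capsule. Plasma was sampled before treatment and at set intervals after dosing on cycle 1 days 1 and 18 at the starting monotherapy dose. Drug level was measured by a validated LC-MS/MS assay.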

[4] = tested on: pERK in ex vivo CSF1-stimulated peripheral blood monocytes; test: Patient pharmacodynamic assessment; parameters: species or system human; details: ALK NSCLC patient; 20 mg; 4 hours after dosing on C1D1
Method in brief: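 Patient whole blood was shipped refrigerated the same day and processed within a 24 h stability window. Ex vivo stimulation used 9 ng/mL recombinant human M-CSF for 12 min at room temperature, with unstimulated control. Staining with CD45, CD14, ERK1/2 and pERK1/2 (T202/Y204) antibodies ran 30 min in the dark. Flow cytometry excluded doublets and gated CD45+CD14+ monocytes. pERK1/2 MFI was normalized to the unstimulated sample.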

[5] = tested on: EML4-ALK fusion-positive NSCLC; type: in vivo, human; details: after 6 weeks monotherapy, 20 mg BIW
[6] = tested on: metastatic BRAF V600E colorectal cancer; test: Phase 1 trial tumor response; type: in vivo, human; details: after 6 weeks monotherapy; new lesions
Method in brief: (§1)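 Tumor response was assessed by CT imaging every 6 weeks per RECIST v1.1 during oral monotherapy (powder in capsule) on the phase I trial.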

[7] = tested on: KRAS G12D mutant low-grade serous ovarian cancer; test: Phase 1 trial tumor response; type: in vivo, human; details: after 6 weeks of monotherapy
Method in brief: as §1

[8] = Phase 1 trial safety; type: in vivo, human; details: single patient, monotherapy followed by combination, first dose level
Method in brief: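 Lead-in monotherapy ran 2 cycles/6 weeks. Matched targeted therapy was then added at labeled doses upon radiographic progression, if no ongoing grade ≥3 toxicity or DLT. The SHP2 inhibitor restarted one dose level below the highest safe monotherapy dose. Intrapatient escalation was allowed after 1 cycle. Adverse events were graded by CTCAE v5.0, and dose changes followed a prescribed algorithm.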

[9] = cited from earlier work

For C[C@H]1CNC(=O)c2cnn3ccc(nc23)N[C@H](C)c2cc(F)ccc2O1 [repotrectinib, reference compound], the “time to progression on previous therapy” value ([1]; pre-study therapy, patient history) was ~ 10 months.
In the case of Nc1nccc(Sc2cnc(N3CCC4(CC3)Cc3ccccc3[C@H]4N)nn2)c1Cl [PF-07284892], the “suppression of pERK in tumors” value [2] is reported as “significant suppression”, the “plasma level of PF-07284892” value ([3]; ALK NSCLC patient, 20 mg orally BIW, 4 hours after C1D1 dose) is reported as 41 ng/mL and the “plasma level of PF-07284892” value ([3]; ALK NSCLC patient, 20 mg orally BIW, pre-dose C1D18, 3 days after prior dose) is reported as 29 ng/mL. The “plasma level of PF-07284892” value ([3]; BRAF V600E CRC patient, 20 mg BIW, C1D1) was 56 ng/mL, the “plasma level of PF-07284892” value ([3]; BRAF V600E CRC patient, 20 mg BIW, C1D18) was 35 ng/mL and the “decrease in pERK levels in peripheral blood monocytes” value [4] was 80%. The “change in target lesions on CT” value [5] was “+50%”, the “response (RECIST 1.1)” value [5] was “progressive disease” and the “change in target lesions” value [6] was “+43%”. For the same compound, the “tumor growth in two target lesions” value [7] was “+6%”, the “change in two target lesion liver metastases” value ([1]; after 6 weeks of monotherapy) was “+26%” and the “dose-limiting toxicities (DLTs)” value [8] was “no DLTs”.
In the case of Cc1nc(N2CCC3(CC2)CO[C@@H](C)[C@H]3N)c(CO)nc1Sc1ccnc(N)c1Cl [RMC-4630], the “monotherapy activity in FIH trials” value [9] is given as “limited monotherapy activity”.
For C[C@@H]1OCC2(CCN(c3cnc(Sc4ccnc(N)c4Cl)c(N)n3)CC2)[C@@H]1N [TNO155], the “monotherapy activity in FIH trials” value [9] is given as “limited monotherapy activity”.
